The source of these data is PubChem BioAssay AID493091 (Sanford-Burnham Center for Chemical Genomics, 2011).

Usually inhibition stands for the change of the read-out against control, counted positive when it falls.

Out of some 340,000 compounds screened, about 3,000 (0.88%) were called active. This is one part of a sample in which actives are shown more often than they occur. Unmarked numbers belong to inactive results.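 The calls were made as follows: active = inhibition above about 50% at 20 µM (limit read from the data); inactive = the rest.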

Chain of Carboxy-terminal domain RNA polymerase II polypeptide A small phosphatase 1 (Homo sapiens) (Q9GZU7 76-261 limits assumed): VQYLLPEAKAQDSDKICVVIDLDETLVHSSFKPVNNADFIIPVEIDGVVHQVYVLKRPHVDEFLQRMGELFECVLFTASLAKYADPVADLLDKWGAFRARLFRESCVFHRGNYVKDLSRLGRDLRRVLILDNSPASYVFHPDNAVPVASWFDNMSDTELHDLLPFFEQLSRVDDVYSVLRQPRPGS

The target of the test is Carboxy-terminal domain RNA polymerase II polypeptide A small phosphatase 1 (Homo sapiens) (UniProt Q9GZU7). Briefly: inhibition of human SCP1 dephosphorylation activity – biochemical, colorimetric, uHTS, primary screen (AID 493091).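 Also: plate controls were DMSO wells with enzyme for no effect and wells lacking enzyme for full effect.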 Particulars: Recombinant Scp1, phosphopeptide, malachite green phosphate absorbance; at 20 µM; hits give high values. Summed up: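 Assay system: SCP-1 catalytic fragment, aa 76-261 | Buffer or medium: Tris acetate buffer pH 5.5 with MgCl2 and Tween-20 | Compound: One concentration, 20 µM, with 1.0% DMSO | Also added: Phospho 17-mer peptide substrate | Signal: Absorbance at 630 nm | Incubation: 45 min enzyme reaction at room temperature | Measure: % inhibition of SCP-1 phosphate liberation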
As for `Cc1c(CCC(=O)N[C@@H](CC(C)C)C(=O)O)c(=O)oc2c(C)c3oc4c(c3cc12)CCCC4`, the inhibition is -2.45%.

In the case of `COc1ccccc1OCCCCCCN1CCN(C)CC1`, the inhibition was -4.32%. `CCC(=O)Nc1ccccc1N1CCN(S(C)(=O)=O)CC1`: the inhibition was 53.6% (active). In the case of `COc1cc2c(cc1OC)C1C(=O)c3cc(OS(C)(=O)=O)c(OC)cc3C1N(C)C2=O` (stereo unspecified), the inhibition is 7.12%. On to `O=C(CCS(=O)(=O)c1ccc(Br)cc1)NCCc1ccc(Cl)cc1`, for which the inhibition was 80% (active). Consider `Cc1nnc(SCc2ccc(C(=O)c3ccc(Cl)cc3)o2)n1-c1ccccc1`, for which the inhibition was 7.29%.

Consider `CC(=O)c1ccc(NC(=O)CSc2nc3ccccc3c(=O)n2CCCN2CCOCC2)cc1`, for which the inhibition was -7.5%.

On to `O=C(Nc1ccc(-c2nnc(-c3ccccc3)o2)cc1)c1ccc(Br)o1`, for which the inhibition was 73% (active).

`CC1CCN(c2ccc(C(=O)Nc3nnc(C4CC4)s3)cc2[N+](=O)[O-])CC1`: the inhibition is -0.75%.

As for `Cn1c2ccccc2c(=O)c2c(=O)n(Cc3ccco3)c(COc3ccccc3)nc21`, the inhibition is 92.9% (active).

On to `Cc1c(-c2nn(C)c(=O)c3ccccc23)oc2ccc(F)cc2c1=O`, for which the inhibition was 3.62%. The figure for `COc1ccc(OC)c(NC(=O)CSc2nc(N)c(-c3ccccc3)c(=O)[nH]2)c1` is 3.19%; for `CC1CC(=O)N(CC(=O)Nc2cccc(Cl)c2)c2ccccc2S1(=O)=O` (stereo unspecified) it is -2.39%. Take `CCOCCCNC(=S)Nc1ccc2nc(N3CCN(CC)CC3)cc(C)c2c1`: the inhibition is -1.55%. As for `COC(=O)c1cccc(NC(=O)c2cccc(N3C(=O)CCC3=O)c2)c1`, the inhibition was -7.64%. As to `COc1ccc(NC(=O)COC(=O)c2n[nH]c3ccccc23)c(OC)c1`, the inhibition is -9.82%.

For `C[C@@H]1CN([C@@H](C)CO)C(=O)c2cccc(NS(=O)(=O)c3ccc(F)cc3)c2O[C@H]1CN(C)C(=O)NC1CCCCC1`, the inhibition was -0.48%. The figure for `O=C(Nc1cccc(Br)c1)C1CC(=O)N(C2CCCC2)C1` (stereo unspecified) is -7.74%; for `O=c1c2cc(-c3ccccc3)sc2nc2n1N=C(c1cccs1)CS2` it is 79.1% (active); for `Cc1onc(-c2c(F)cccc2Cl)c1C(=O)Nc1cccc(S(=O)(=O)N2CCCCC2)c1` it is -7.5%. The figure for `CCOC(=O)c1cnc(SCC(=O)NCc2ccco2)nc1N` is -2.2%. The figure for `O=C1CC2(CCN(C(=O)COc3ccc(F)cc3)CC2)Oc2ccccc21` is 1.25%; for `COc1ccc(CCNS(=O)(=O)c2cn(C)nc2C)cc1` it is 0.34%; for `C[C@H](CO)N1C[C@H](C)[C@@H](CN(C)S(=O)(=O)c2ccc(F)cc2)Oc2ccc(NC(=O)CCC(F)(F)F)cc2C1=O` it is -5.81%. In the case of `COc1c(Br)cc2c(C)c(C(=O)N3CCOCC3)oc2c1Br`, the inhibition was -4.18%. Regarding `Cc1ccc(NC(=O)CN2C(=O)NC(C)(c3ccc(Cl)cc3)C2=O)c(Br)c1` (stereo unspecified), the inhibition was -3.83%. Take `O=C(Nc1cc(S(=O)(=O)N2CCCCC2)ccc1Cl)C1COc2ccccc2O1` (stereo unspecified): the inhibition was 55.3% (active). Turning to `COc1cccc(NC(=O)CCNS(=O)(=O)c2ccc3c(c2)oc(=O)n3C)c1`, the inhibition is 6.79%. Turning to `Cc1cc(C)n2nc(SCC(=O)NC(=O)NCc3ccco3)nc2n1`, the inhibition was 7.37%. The figure for `CC(CC(=O)Nc1ccccc1)n1ccnc1` (stereo unspecified) is -3.02%. As for `COc1cc(/C=N/NC(=O)c2cc(-c3ccccc3C)nc3ccccc23)cc(OC)c1O`, the inhibition was -6.97%. Take `COc1ccccc1C(C)NC(=O)Cc1ccsc1` (stereo unspecified): the inhibition is 1.45%. On to `O=C(Nc1cccnc1)c1cc([N+](=O)[O-])ccc1Cl`, for which the inhibition is -5.04%. `Cc1ccc(C)c(NC(=S)NNC(=S)Nc2ccc(C(C)C)cc2)c1`: the inhibition is 3.22%. As for `O=C(O)c1ccn(COc2ccc(Br)cc2)n1`, the inhibition is -2.51%. For the molecule `O=C(CCC(=O)N/N=C/c1ccc(Br)o1)N/N=C/c1ccc(Br)o1`, the inhibition is 55% (active).

Regarding `Cc1ccc(NC(=O)C(=O)NCc2ccco2)c(C)c1`, the inhibition is -2.49%.

In the case of `Cc1ccc(-c2nnc(CN3CCN(C)CC3)o2)cc1`, the inhibition is -6%.

As to `O=C(NN1C(=O)C2C3C=CC(O3)C2C1=O)c1ccccc1` (stereo unspecified), the inhibition is 56% (active). As to `CC(C)OCC(O)CN1CCN(C(c2ccccc2)c2ccccc2)CC1` (stereo unspecified), the inhibition is -1.8%. Take `Cn1c2c(c(=O)n(C)c1=O)C(c1cccc(F)c1)C(C#N)=C(N)O2` (stereo unspecified): the inhibition is -7.3%.

Consider `O=C(N/N=C/c1ccc(Cl)c(Cl)c1)c1ccc2nc[nH]c2c1`, for which the inhibition is 2.5%. On to `O=S(=O)(c1ccc(Br)c2ccccc12)N1CCOCC1`, for which the inhibition is -7.33%. Consider `Cc1ccc(-c2nc(CS(=O)CC(=O)N3CCN(c4ncccn4)CC3)c(C)o2)cc1` (stereo unspecified), for which the inhibition is 13.2%. Take `O=C(O)c1ccc(N/N=C/c2ccc3ncccc3c2)cc1`: the inhibition is 50.4% (active). Regarding `CCn1cc(CN2CCC(C(=O)Nc3cccc(-c4cccc(Cl)c4)c3)CC2)c(C)n1`, the inhibition was -4.7%.

Turning to `COc1cccc(/C=N/NC(=O)c2[nH]nc3c2CCc2ccccc2-3)c1O`, the inhibition is 89% (active). Consider `CCN(C(=O)COc1ccc(C(=O)c2ccccc2)cc1)c1ccccc1`, for which the inhibition is -3.83%. For `Cc1ccc(Cc2nnc(SCC(=O)Nc3ccccc3C)[nH]c2=O)cc1`, the inhibition was 16.3%. Take `CC12CCC(C(=O)N3CCN(c4ncccn4)CC3)(c3nc4ccccc4nc31)C2(C)C` (stereo unspecified): the inhibition was -9.3%. Turning to `Cc1ccc(S(=O)(=O)CCC(=O)OCC(=O)NCCc2ccc(S(N)(=O)=O)cc2)cc1`, the inhibition was -5.47%. The figure for `Cc1ccc(N2C(=O)N3[C@@H]4c5ccccc5OC[C@@H]4[C@@H](c4ccccc4)[C@@]3(C)C2=O)cc1` is -17.6%; for `COc1ccccc1CCC(=O)OCC(=O)N1CCN(S(=O)(=O)c2ccc(C)cc2C)CC1` it is -11.1%.

For the molecule `O=C(Nc1ccc(-c2ccc3nncn3n2)cc1)C1CCCCC1`, the inhibition was -12.9%. Regarding `CN(Cc1ccccc1)C(=O)c1ccc(NC2=NC3CS(=O)(=O)CC3S2)cc1` (stereo unspecified), the inhibition was -3.86%.

Consider `CC1CC(c2ccccc2)n2nc(NC(=O)c3cccs3)nc2N1` (stereo unspecified), for which the inhibition was 2.86%.
